Bioassay records from PubChem BioAssay.
In the library only some 1.4% were active in any assay of this set; here they are far more common.
Efflux pump mplx: blocks antifungal efflux pumps in multiplex yeast assay; inhibition, % at 10 µM; 330,000 compounds, 0.44% hits; S. cerevisiae Candida pump triplex, Nile Red efflux;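 active = plate passing quality check with inhibition over a set limit, or well fluorescence over plate mean plus 4 SD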;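 also: Nile Red retained in pooled yeast measured as flow cytometry median fluorescence; 0% = buffer negative control and 100% = Enniatin B positive control; higher means more Nile Red kept so more efflux inhibition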
IDE cell inh: cellular human IDE inhibition | P14735 | HEK cells, FAbetaB cleavage, fluorescence polarization | inhibition, % at 5.59 µM | 320,000 compounds, 0.41% hits | AID 434962;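 active = percent inhibition above the average of all tested compounds plus 3 SD, set per screening campaign, cut at about 16% in these data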;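 also: IDE supplied by intact live HEK cells; FP after avidin binding of uncleaved biotin substrate so inhibition keeps polarization high; 0% = DMSO wells and 100% = 60 µM reference IDE inhibitor Ii1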
TbMetRS inhib: blocks T. brucei methionyl-tRNA synthetase activity | 360,000 compounds, 0.4% hits | inhibition, % at 11.9 µM | purified T. brucei MetRS, ATP depletion, Kinase-Glo luminescence;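 active = inhibition above a per-plate cutoff of the control wells' mean inhibition plus 3 SD, cut at about 5.5% in these data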;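 also: 0% = DMSO wells median and 100% = median of wells with control inhibitor compound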
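Assay system: T. brucei methionyl-tRNA synthetase, purified | Medium: HEPES buffer with MgCl2, KCl, DTT, spermine, BSA, pyrophosphatase | Compound: 11.9 µM single point | Incubation: 15 min enzyme-compound preincubation, 2 h reaction, 10 min detection, 25 °C | Measured by: Kinase-Glo luciferase luminescence reporting remaining unconsumed ATP | Measure: % inhibition normalized to control-well medians | Replication: Singlicate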
Yeast superoxide: caloric restriction mimetics inhibiting age-related superoxide in yeast; 330,000 compounds, 0.18% hits; S. cerevisiae aged cells, superoxide DHE fluorescence; active compounds read low; superoxide response (% of plate mean), % at 10 µM;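 active = superoxide response under a set limit, about three screen SD below normal, cut at about 65% in these data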;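 also: yeast aged for seven days with compound at 30 °C before DHE staining; 100% = average MFI of all compound-treated wells on the plate with controls excluded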
HDAC3 inhib: inhibitors of human histone deacetylase 3; 320,000 compounds, 0.15% hits; AID 2718; recombinant HDAC3, fluorogenic peptide/trypsin coupled, fluorescence; inhibition, % at 8.3 µM; in the data active = inhibition above about 26%, passing the limit was not always enough
Target sequence (O15379 whole entry, looked up): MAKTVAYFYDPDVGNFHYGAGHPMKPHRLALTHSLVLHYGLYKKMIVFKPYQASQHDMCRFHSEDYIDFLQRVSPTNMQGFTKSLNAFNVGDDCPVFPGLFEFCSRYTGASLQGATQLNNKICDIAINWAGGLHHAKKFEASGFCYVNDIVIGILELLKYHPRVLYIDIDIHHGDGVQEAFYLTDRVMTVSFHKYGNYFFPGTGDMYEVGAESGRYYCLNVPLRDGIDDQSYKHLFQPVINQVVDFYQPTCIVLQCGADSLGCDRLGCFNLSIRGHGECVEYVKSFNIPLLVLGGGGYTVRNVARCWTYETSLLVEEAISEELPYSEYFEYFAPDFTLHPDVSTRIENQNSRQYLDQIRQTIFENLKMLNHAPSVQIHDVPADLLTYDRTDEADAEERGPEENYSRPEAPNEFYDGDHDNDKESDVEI
IDE cell activ: activators of human insulin-degrading enzyme in cells | P14735 | HEK cells, FAbeta-B cleavage, fluorescence polarization; 0% vehicle, 100% cell-free pure enzyme wells | activation, % at 5.96 µM | 340,000 compounds, 0.073% hits | AID 493087;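 active = activation above the mean of all tested compounds plus 3 SD, set per screening campaign, cut at about 17% in these data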
Yeast cmpd fluor: flagged as fluorescent in efflux inhibitor counter-screen. shares compounds with Efflux pump mplx. S. cerevisiae AD/pABC3, compound fluorescence, flow cytometry. fluorescence ratio to DMSO, % at 10 µM. 1,700 compounds, 4% hits. AID 588517;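 active = fluorescence ratio to DMSO above its plate's cutoff, the plate mean ratio plus 5 SD, cut at about 210% in these data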;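 also: unstained yeast with no Nile Red so the signal is compound autofluorescence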
Mdr1 pump inh: inhibitors of Candida albicans Mdr1 efflux pump; shares compounds with Efflux pump mplx; S. cerevisiae AD/CaMDR1, Nile Red efflux, flow cytometry; inhibition, % at 10 µM; 1,700 compounds, 1% hits; AID 588518; in the data active = inhibition above about 26%;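 also: 0% = DMSO vehicle and 100% = reference inhibitor; higher means more Nile Red retained so more efflux inhibition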
CaCdr2 efflux inh: inhibitors of Candida albicans Cdr2 efflux pump; shares compounds with Efflux pump mplx; S. cerevisiae AD/CaCDR2, Nile Red retention, flow cytometry; Nile Red retention ratio vs DMSO, % at 10 µM; 1,700 compounds, 4% hits; in the data active = Nile Red retention ratio vs DMSO above about 190%;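 also: higher ratio means more blocking of Cdr2 efflux of the dye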
Cdr1 pump inh: Candida Cdr1 efflux pump inhibition. shares compounds with Efflux pump mplx. S. cerevisiae AD/CaCDR1, Nile Red efflux, flow cytometry. inhibition, % at 10 µM. 1,700 compounds, 1% hits;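 active = inhibition above the screen-wide mean plus twice its standard deviation, cut at about 32% in these data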
The depositor's hits bear a star.

How did CC(C)(C)OC(=O)N1CC2(CCCCC2)CC1Cc1ccc(C(F)(F)F)cc1 (stereo unspecified) do in these assays?
TbMetRS inhib: -1

Results for COc1ccc(OCc2nc3ccccc3[nH]2)cc1 ?
Efflux pump mplx: 0; IDE cell inh: -1; TbMetRS inhib: 1; Yeast superoxide: 105; HDAC3 inhib: 0; IDE cell activ: -2

What do the screens show for `C=CCn1c(C(C)n2c(-c3cnccn3)nc3ccccc32)nc2ccccc21` (stereo unspecified)?
TbMetRS inhib: -1

What do the screens show for `Cc1ccc(S(=O)(=O)c2cc3c(=O)n4ccccc4nc3n(CCc3ccccc3)c2=N)cc1`?
Efflux pump mplx: 0.4*; IDE cell inh: 3; TbMetRS inhib: -1; Yeast superoxide: 76; HDAC3 inhib: -2; IDE cell activ: 6; Yeast cmpd fluor: 108; Mdr1 pump inh: 0; CaCdr2 efflux inh: 116; Cdr1 pump inh: 0

How did O=C1c2cccc3c([N+](=O)[O-])ccc(c23)C(=O)N1O do in these assays?
Efflux pump mplx: 4.1*; IDE cell inh: -2; TbMetRS inhib: 1; Yeast superoxide: 82; HDAC3 inhib: 8; IDE cell activ: 2; Yeast cmpd fluor: 138; Mdr1 pump inh: 1; CaCdr2 efflux inh: 262*; Cdr1 pump inh: 1

What do the screens show for `C/C(CC(=O)Nc1ccc(Cl)c(C(F)(F)F)c1)=N\NC(=O)c1cccc(O)c1`?
Efflux pump mplx: -1; IDE cell inh: -7; TbMetRS inhib: 0; Yeast superoxide: 92; HDAC3 inhib: 8; IDE cell activ: 7

How did COc1ccc(NC(=O)Cn2cc(S(=O)(=O)Cc3ccccc3)c3ccccc32)c(OC)c1 do in these assays?
Efflux pump mplx: 9.6*; IDE cell inh: -3; TbMetRS inhib: -1; Yeast superoxide: 108; HDAC3 inhib: 2; IDE cell activ: 7; Yeast cmpd fluor: 105; Mdr1 pump inh: 0; CaCdr2 efflux inh: 99; Cdr1 pump inh: 0

What do the screens show for `CCc1ccc(C2C(C(=O)O)c3ccccc3C(=O)N2C)cc1` (stereo unspecified)?
Efflux pump mplx: 1.9*; IDE cell inh: -5; TbMetRS inhib: 0; Yeast superoxide: 98; HDAC3 inhib: 4; IDE cell activ: 6; Yeast cmpd fluor: 105; Mdr1 pump inh: 0; CaCdr2 efflux inh: 100; Cdr1 pump inh: 0

What do the screens show for `c1ccc(-c2nnc(SCc3nc4ccccc4[nH]3)n2Cc2ccco2)cc1`?
Efflux pump mplx: 0; IDE cell inh: 9; TbMetRS inhib: 3; Yeast superoxide: 105; HDAC3 inhib: 5; IDE cell activ: -6

How did Cc1ccc([C@@H]2[C@@H]3C(=O)N(C)C(=O)[C@@H]3[C@@H]3C(=O)Nc4ccccc4C(=O)N23)cc1 do in these assays?
Efflux pump mplx: 0.6*; IDE cell inh: 4; TbMetRS inhib: 0; Yeast superoxide: 112; HDAC3 inhib: 0; IDE cell activ: 2; Yeast cmpd fluor: 95; Mdr1 pump inh: 0; CaCdr2 efflux inh: 97; Cdr1 pump inh: 0

How did CCN(C(=O)c1ccc(S(=O)(=O)N2CCC(C)CC2)cc1)C1CCS(=O)(=O)C1 (stereo unspecified) do in these assays?
Efflux pump mplx: 0; IDE cell inh: 1; TbMetRS inhib: 0; Yeast superoxide: 103; HDAC3 inhib: 0; IDE cell activ: -2

How did S=c1[nH]nc(-c2cccnc2)n1/N=C/c1ccc(Br)s1 do in these assays?
Efflux pump mplx: 8.0*; IDE cell inh: -2; TbMetRS inhib: -1; Yeast superoxide: 102; HDAC3 inhib: 0; IDE cell activ: 3; Yeast cmpd fluor: 83; Mdr1 pump inh: 0; CaCdr2 efflux inh: 93; Cdr1 pump inh: 0

How did O=C(/C=C/[C@H]1O[C@@H](n2cnc3c(NC(=O)c4ccccc4)ncnc32)[C@H](O)[C@@H]1O)NCCCN1CCCC1=O do in these assays?
TbMetRS inhib: 0

How did Cc1cccc2cc3c(N)c(C(=O)Nc4ccc(N5CCOCC5)cc4)sc3nc12 do in these assays?
Efflux pump mplx: 0; IDE cell inh: -3; TbMetRS inhib: -1; Yeast superoxide: 108; HDAC3 inhib: 2; IDE cell activ: -14

How did CCNC(=S)Nc1ccc2cn[nH]c2c1 do in these assays?
Efflux pump mplx: -1; IDE cell inh: 5; TbMetRS inhib: -1; Yeast superoxide: 103; HDAC3 inhib: 8; IDE cell activ: 4

Results for COc1ccc(CCCc2nnc(SCC(=O)Nc3cc(C)c(C)cc3Br)o2)cc1 ?
Efflux pump mplx: 0.8*; IDE cell inh: 4; TbMetRS inhib: 0; Yeast superoxide: 117; HDAC3 inhib: 1; IDE cell activ: -1; Yeast cmpd fluor: 103; Mdr1 pump inh: -1; CaCdr2 efflux inh: 108; Cdr1 pump inh: 0

What do the screens show for `Cc1ccc(-c2cn(-c3ccccc3)c(SCC(N)=O)n2)cc1C`?
Efflux pump mplx: 0; IDE cell inh: 4; TbMetRS inhib: 0; Yeast superoxide: 105; HDAC3 inhib: 2; IDE cell activ: 0

How did COc1ccc(C(=O)Oc2cc(N)n(S(=O)(=O)c3ccccc3)n2)cc1 do in these assays?
Efflux pump mplx: 0; IDE cell inh: 4; TbMetRS inhib: 0; Yeast superoxide: 85; HDAC3 inhib: inconclusive; IDE cell activ: -3

Results for CC1CC(C)CN(S(=O)(=O)c2cc(C(=O)O)c(Cl)s2)C1 (stereo unspecified) ?
Efflux pump mplx: 9.7*; IDE cell inh: -3; TbMetRS inhib: 0; Yeast superoxide: 112; HDAC3 inhib: -6; IDE cell activ: -3; Yeast cmpd fluor: 101; Mdr1 pump inh: 0; CaCdr2 efflux inh: 94; Cdr1 pump inh: 0
